Data as given in PMC3983351 (Journal of Medicinal Chemistry, 2014).

Experiment: silicate ester hydrolysis rate study by 1H NMR
Assay type: physicochemical
Details: for difference in krel, triethyl vs trioctyl silicate: 1a vs 1b (PTX) or 4a vs 4b; for ∼krel of hydrolysis at C2′: C2′ silicate; for ∼krel of hydrolysis at C2′ / ∼krel of hydrolysis at C7: kobs relative to that of 1d; for ∼krel of hydrolysis at C7: C7 silicate
In short: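 About 10 mg silicate ester in 900 μL acetone-d6, then 100 μL of 9:1 v/v D2O/TFA added and mixed. Held at 22 °C ± 1.0 °C. 1H NMR at 500 MHz (16 or 32 transients) at 8–30 time points over more than 3 half-lives. The 2′/7-methine signals of silicate and free taxane were integrated against H5. kobs came from the ln[species] vs time slope (three replicates). krel is kobs divided by that of the reference silicate.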

difference in krel, triethyl vs trioctyl silicate | ∼krel of hydrolysis at C2′ | ∼krel of hydrolysis at C7 | Compound
~3 | 6500 |  | 2′-O-(Triethoxysilyl)docetaxel [4a]
 |  | 450 | CCCCCCCCO[Si](OCCCCCCCC)(OCCCCCCCC)O[C@H]1C[C@H]2OC[C@@]2(OC(C)=O)[C@H]2[C@H](OC(=O)c3ccccc3)[C@]3(O)C[C@H](OC(=O)[C@H](O)[C@@H](NC(=O)c4ccccc4)c4ccccc4)C(C)=C([C@@H](OC(C)=O)C(=O)[C@]12C)C3(C)C [3b, 7-O-(Tri-n-octyloxysilyl)paclitaxel]
 | 2600 |  | 2′-O-(Tri-n-octyloxysilyl)docetaxel [4b]
 | 260 |  | 2′-O-(Triisopropoxysilyl)docetaxel [4c]
 | 1.0 |  | CC(=O)O[C@H]1C(=O)[C@@]2(C)[C@H]([C@H](OC(=O)c3ccccc3)[C@]3(O)C[C@H](OC(=O)[C@H](O[Si](OC4CC(C)CCC4C(C)C)(OC4CC(C)CCC4C(C)C)OC4CC(C)CCC4C(C)C)[C@@H](NC(=O)c4ccccc4)c4ccccc4)C(C)=C1C3(C)C)[C@]1(OC(C)=O)CO[C@@H]1C[C@@H]2O (some centres unmarked) [1d, 2′-[(Trimenthyloxy)silyl]paclitaxel]
 | 570 |  | CC(=O)O[C@H]1C(=O)[C@@]2(C)[C@H]([C@H](OC(=O)c3ccccc3)[C@]3(O)C[C@H](OC(=O)[C@H](O[Si](OC(C)C)(OC(C)C)OC(C)C)[C@@H](NC(=O)c4ccccc4)c4ccccc4)C(C)=C1C3(C)C)[C@]1(OC(C)=O)CO[C@@H]1C[C@@H]2O [1c, 2′-O-[(Triisopropoxy)silyl]paclitaxel]
 | 3800 | 340 | CCCCCCCCO[Si](OCCCCCCCC)(OCCCCCCCC)O[C@H]1C[C@H]2OC[C@@]2(OC(C)=O)[C@H]2[C@H](OC(=O)c3ccccc3)[C@]3(O)C[C@H](OC(=O)[C@H](O[Si](OCCCCCCCC)(OCCCCCCCC)OCCCCCCCC)[C@@H](NC(=O)c4ccccc4)c4ccccc4)C(C)=C([C@@H](OC(C)=O)C(=O)[C@]12C)C3(C)C [2b, 2′,7-Di-O-(Tri-n-octyloxysilyl)paclitaxel]
 | 15000 | 2100 | CCO[Si](OCC)(OCC)O[C@H]1C[C@H]2OC[C@@]2(OC(C)=O)[C@H]2[C@H](OC(=O)c3ccccc3)[C@]3(O)C[C@H](OC(=O)[C@H](O[Si](OCC)(OCC)OCC)[C@@H](NC(=O)c4ccccc4)c4ccccc4)C(C)=C([C@@H](OC(C)=O)C(=O)[C@]12C)C3(C)C [2a, 2′,7-Di-O-(triethoxysilyl)paclitaxel]
 | 0.88 |  | 2′-(Trimenthyloxysilyloxy)docetaxel [4d]
 |  | 2200 | CCO[Si](OCC)(OCC)O[C@H]1C[C@H]2OC[C@@]2(OC(C)=O)[C@H]2[C@H](OC(=O)c3ccccc3)[C@]3(O)C[C@H](OC(=O)[C@H](O)[C@@H](NC(=O)c4ccccc4)c4ccccc4)C(C)=C([C@@H](OC(C)=O)C(=O)[C@]12C)C3(C)C [3a, 7-O-(Triethoxysilyl)paclitaxel]
 | 520 | 46 | CC(=O)O[C@H]1C(=O)[C@]2(C)[C@@H](O[Si](OC(C)C)(OC(C)C)OC(C)C)C[C@H]3OC[C@@]3(OC(C)=O)[C@H]2[C@H](OC(=O)c2ccccc2)[C@]2(O)C[C@H](OC(=O)[C@H](O[Si](OC(C)C)(OC(C)C)OC(C)C)[C@@H](NC(=O)c3ccccc3)c3ccccc3)C(C)=C1C2(C)C [2c, 2′,7-Di-O-(triisopropoxysilyl)paclitaxel]
~3 | 18000 |  | CCO[Si](OCC)(OCC)O[C@@H](C(=O)O[C@H]1C[C@@]2(O)[C@@H](OC(=O)c3ccccc3)[C@@H]3[C@]4(OC(C)=O)CO[C@@H]4C[C@H](O)[C@@]3(C)C(=O)[C@H](OC(C)=O)C(=C1C)C2(C)C)[C@@H](NC(=O)c1ccccc1)c1ccccc1 [1a, 2′-O-[(Triethoxy)silyl]paclitaxel]

Compound | difference in krel, triethyl vs trioctyl silicate | ∼krel of hydrolysis at C2′ | ∼krel of hydrolysis at C7
CC(=O)O[C@H]1C(=O)[C@@]2(C)[C@H]([C@H](OC(=O)c3ccccc3)[C@]3(O)C[C@H](OC(=O)[C@H](O[Si](OC(C)=O)(OC(C)(C)C)OC(C)(C)C)[C@@H](NC(=O)c4ccccc4)c4ccccc4)C(C)=C1C3(C)C)[C@]1(OC(C)=O)CO[C@@H]1C[C@@H]2O [1g, 2′-O-(Di-tert-butoxyacetoxysilyl)paclitaxel] |  | 1900 | 
CCO[Si](O[C@@H](C(=O)O[C@H]1C[C@@]2(O)[C@@H](OC(=O)c3ccccc3)[C@@H]3[C@]4(OC(C)=O)CO[C@@H]4C[C@H](O)[C@@]3(C)C(=O)[C@H](OC(C)=O)C(=C1C)C2(C)C)[C@@H](NC(=O)c1ccccc1)c1ccccc1)(OC(C)(C)C)OC(C)(C)C [1f, 2′-O-[(Di-tert-butoxy)(ethoxy)silyl]paclitaxel] |  | 5.6 | 
2′-(Di-tert-butoxyethoxysilyl)docetaxel [4e] |  | 5.0 | 
